From ChEMBL document CHEMBL2440017, “Discovery of a potent, selective, and orally bioavailable histamine H3 receptor antagonist SAR110068 for the treatment of sleep-wake disorders” (Bioorg Med Chem Lett, 2013)
In brackets after ≈: the same amount, converted by molar mass. Activity calls are given as the source filed them. No cut-off for these calls is given here.

What was measured:
[1] = Metabolic stability in monkey microsomes; assay type: ADME, Macaca mulatta, Microsome; conditions: rhesus monkey
Procedure, shortened: (§1)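 Percentage biotransformation measured in vitro in liver microsomes of each species.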

[2] = Plasma concentration in cynomolgus monkey at 10 mg/kg, iv after 15 mins; assay type: ADME, organism-based, Macaca fascicularis; set-up: dose 10 mg/kg, route intravenous
Procedure, shortened: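 Anaesthetized cynomolgus monkeys were dosed 10 mg/kg i.v. Plasma drug concentrations were measured at 5, 15 and 30 min post-dose, alongside arterial pressure, heart rate and ECG intervals.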

[3] = Solubility of the compound in gastrointestinal tract simulation medium; assay type: physicochemical
[4] = Drug degradation in water after 48 hrs at room temperature; assay type: physicochemical; conditions: read-out: Drug degradation
Procedure, shortened: (§2)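 Compound kept 48 h at room temperature in water, aqueous solutions of pH 1.0–7.4, DMSO, or GI-tract simulation medium. Percent degradation measured.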

[5] = Distribution coefficient, log D of the compound at pH 7.4; assay type: physicochemical; conditions: octanol/water
[6] = system: Rattus norvegicus; experiment: Awakening activity in rat assessed as increased wakefulness at 3 to 10 mg/kg, po; assay type: functional, organism-based
Procedure, shortened: (§3)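 Rats given compound orally at 3 or 10 mg/kg, or reference drugs i.p. or p.o. at 10 mg/kg. EEG recorded during the light phase and scored as wakefulness, slow wave sleep and REM sleep. Time-course analysis of the effects.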

[7] = Drug degradation in gastrointestinal tract simulation medium after 48 hrs at room temperature; assay type: physicochemical; conditions: read-out: Drug degradation; procedure, shortened: as §2
[8] = Solubility of the compound in water; assay type: physicochemical
[9] = Metabolic stability in rabbit microsomes; assay type: ADME, Oryctolagus cuniculus, Microsome; procedure, shortened: as §1
[10] = species: Homo sapiens; experiment: Inhibition of sigma 2 receptor (unknown origin) at 10 uM
Procedure, shortened: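 CEREP selectivity panel: percent inhibition of control specific binding at 10 µM.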

[11] = system: Plasma; experiment: Clearance in Sprague-Dawley rat plasma at 2 mg/kg, iv; assay type: ADME, organism-based; set-up: dose 2 mg/kg, route intravenous; conditions: in vivo
Procedure, shortened: (§4)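 Male OF1 mice or male Sprague-Dawley rats, single 2 mg/kg i.v. dose. Mouse vehicle 50% 1-methyl-2-pyrrolidinone in saline at 1.0 mg/mL; rat vehicle saline at 0.5 mg/mL. Plasma and brain levels followed over time; AUC0-inf, t1/2 and clearance derived from exposure. Brain/plasma ratio uses i.v. AUC0-inf.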

[12] = Genotoxicity in micronucleus (unknown origin) at 5 to 950 ug/ml in presence of human liver microsomes; assay type: toxicity, Microsome
Procedure, shortened: (§5)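 Ames II and micronucleus tests, Ames over 3–1000 µg/mL and MNT over 5–950 µg/mL. Each run with and without metabolic activation by human liver microsome preparations.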

[13] = Activation of p-glycoprotein (unknown origin); conditions: human
[14] = system: Rattus norvegicus; experiment: Awakening activity in rat assessed as decrease in slow wave and REM sleep at 3 to 10 mg/kg, po; assay type: functional, organism-based; procedure, shortened: as §3
[15] = AUC (0 to infinity) in Sprague-Dawley rat plasma at 2 mg/kg, iv; assay type: ADME, organism-based; set-up: time infinity, dose 2 mg/kg, route intravenous; procedure, shortened: as §4
[16] = Genotoxicity in micronucleus (unknown origin) at 5 to 950 ug/ml; procedure, shortened: as §5
[17] = target: Cytochrome P450 2D6 (Homo sapiens, UniProt P10635); experiment: Inhibition of CYP2D6 (unknown origin); assay type: ADME
Chain of Cytochrome P450 2D6 (P10635 whole entry): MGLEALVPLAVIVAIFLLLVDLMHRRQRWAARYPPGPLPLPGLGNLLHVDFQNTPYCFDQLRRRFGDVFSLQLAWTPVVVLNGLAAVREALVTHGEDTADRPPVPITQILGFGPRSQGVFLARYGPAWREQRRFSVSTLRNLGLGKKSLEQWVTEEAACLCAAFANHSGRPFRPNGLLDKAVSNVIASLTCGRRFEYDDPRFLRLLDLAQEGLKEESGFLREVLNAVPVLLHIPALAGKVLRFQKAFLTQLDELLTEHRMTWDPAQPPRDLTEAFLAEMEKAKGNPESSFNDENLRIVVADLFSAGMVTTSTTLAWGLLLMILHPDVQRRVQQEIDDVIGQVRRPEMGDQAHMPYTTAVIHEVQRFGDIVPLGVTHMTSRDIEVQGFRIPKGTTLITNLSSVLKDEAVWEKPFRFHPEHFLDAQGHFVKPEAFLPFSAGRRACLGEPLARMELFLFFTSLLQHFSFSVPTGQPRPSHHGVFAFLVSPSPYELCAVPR

[18] = AUC (0 to infinity) in Sprague-Dawley rat plasma at 10 mg/kg, po; assay type: ADME, organism-based; set-up: time infinity, dose 10 mg/kg, route oral
Procedure, shortened: (§6)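 Oral gavage at 10 mg/kg to male OF1 mice (vehicle 5% DMSO/0.5% MC/0.2% Tween80, 1.0 mg/mL) or male Sprague-Dawley rats (vehicle 0.5% MC/0.2% Tween80, 1.0 mg/mL). Plasma and brain exposure and half-life determined.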

[19] = system: Plasma; experiment: Metabolic stability in sheep plasma; assay type: ADME, cell-free, Ovis aries
Procedure, shortened: (§7)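 Compound stability measured in plasma of each species in vitro.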

[20] = Elimination half life in Sprague-Dawley rat plasma at 10 mg/kg, po; assay type: ADME, organism-based; set-up: dose 10 mg/kg, route oral; conditions: read-out: beta t1/2 (converted); procedure, shortened: as §6
[21] = Oral bioavailability in OF1 mouse plasma at 10 mg/kg; assay type: ADME, organism-based
Procedure, shortened: (§8)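 Male OF1 mice received 2 mg/kg i.v. (1.0 mg/mL in 50% 1-methyl-2-pyrrolidinone/saline) or 10 mg/kg p.o. (1.0 mg/mL in 5% DMSO/0.5% MC/0.2% Tween80). Plasma and brain AUC0-inf were measured, and the B/P ratio was calculated from i.v. AUC0-inf.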

[22] = AUC in OF1 mouse brain at 10 mg/kg, po; assay type: ADME, organism-based; set-up: dose 10 mg/kg, route oral; procedure, shortened: as §6
[23] = Biotransformation in human microsomes; assay type: ADME, Microsome; conditions: read-out: Activity
Procedure, shortened: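 Percentage biotransformation measured in human liver microsomes in vitro.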

[24] = target: Voltage-gated inwardly rectifying potassium channel KCNH2 (Homo sapiens, UniProt Q12809); experiment: Inhibition of human ERG expressed in CHO cells by patch-clamp technique; assay type: cell-based
Chain of Voltage-gated inwardly rectifying potassium channel KCNH2 (Q12809 whole entry): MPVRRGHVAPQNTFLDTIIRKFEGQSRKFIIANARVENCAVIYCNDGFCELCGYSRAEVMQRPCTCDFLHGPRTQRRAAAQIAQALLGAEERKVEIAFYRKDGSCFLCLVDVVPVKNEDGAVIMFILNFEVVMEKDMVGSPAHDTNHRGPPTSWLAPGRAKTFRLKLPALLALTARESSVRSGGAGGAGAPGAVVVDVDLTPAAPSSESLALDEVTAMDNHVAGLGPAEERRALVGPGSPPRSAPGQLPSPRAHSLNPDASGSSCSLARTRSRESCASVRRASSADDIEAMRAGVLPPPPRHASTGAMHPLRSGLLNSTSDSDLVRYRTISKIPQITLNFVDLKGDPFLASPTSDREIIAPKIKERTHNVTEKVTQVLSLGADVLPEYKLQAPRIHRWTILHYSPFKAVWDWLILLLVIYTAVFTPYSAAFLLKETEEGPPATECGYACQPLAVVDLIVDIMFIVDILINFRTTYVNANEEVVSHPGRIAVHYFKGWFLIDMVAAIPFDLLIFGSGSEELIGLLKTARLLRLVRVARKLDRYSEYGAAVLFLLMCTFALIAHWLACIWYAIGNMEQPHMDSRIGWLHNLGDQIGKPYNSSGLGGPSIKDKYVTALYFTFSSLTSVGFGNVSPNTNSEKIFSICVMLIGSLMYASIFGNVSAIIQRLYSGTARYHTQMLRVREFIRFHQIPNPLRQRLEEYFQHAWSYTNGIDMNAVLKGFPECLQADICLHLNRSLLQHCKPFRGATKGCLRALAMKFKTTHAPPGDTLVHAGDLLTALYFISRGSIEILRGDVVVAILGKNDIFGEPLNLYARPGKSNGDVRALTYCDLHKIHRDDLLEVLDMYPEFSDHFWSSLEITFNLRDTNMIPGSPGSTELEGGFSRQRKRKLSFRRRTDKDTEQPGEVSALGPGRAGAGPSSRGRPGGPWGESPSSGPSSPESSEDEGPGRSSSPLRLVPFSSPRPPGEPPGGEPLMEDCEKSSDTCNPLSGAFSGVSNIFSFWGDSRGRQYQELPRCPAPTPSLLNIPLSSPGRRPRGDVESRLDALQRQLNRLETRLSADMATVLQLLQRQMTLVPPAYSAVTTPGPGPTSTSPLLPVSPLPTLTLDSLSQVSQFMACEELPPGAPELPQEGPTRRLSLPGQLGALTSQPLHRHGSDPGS
Procedure, shortened: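 hERG current recorded by whole-cell patch clamp in CHO cells stably transfected with the human ERG gene.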

[25] = Ratio of AUC (0 to infinity) in OF1 mouse brain to AUC (0 to infinity) in OF1 mouse plasma at 2 mg/kg, iv; assay type: ADME, organism-based; set-up: dose 2 mg/kg, route intravenous; conditions: read-out: Ratio AUC; procedure, shortened: as §8
[26] = target: Histamine H3 receptor (Cavia porcellus) (UniProt Q9JI35); experiment: Antagonist activity at histamine H3 receptor in guinea pig ileum assessed as inhibition of RAMH-induced inhibition of electrical field-stimulated contraction; assay type: tissue-based
Chain of Histamine H3 receptor (Cavia porcellus) (Q9JI35 whole entry): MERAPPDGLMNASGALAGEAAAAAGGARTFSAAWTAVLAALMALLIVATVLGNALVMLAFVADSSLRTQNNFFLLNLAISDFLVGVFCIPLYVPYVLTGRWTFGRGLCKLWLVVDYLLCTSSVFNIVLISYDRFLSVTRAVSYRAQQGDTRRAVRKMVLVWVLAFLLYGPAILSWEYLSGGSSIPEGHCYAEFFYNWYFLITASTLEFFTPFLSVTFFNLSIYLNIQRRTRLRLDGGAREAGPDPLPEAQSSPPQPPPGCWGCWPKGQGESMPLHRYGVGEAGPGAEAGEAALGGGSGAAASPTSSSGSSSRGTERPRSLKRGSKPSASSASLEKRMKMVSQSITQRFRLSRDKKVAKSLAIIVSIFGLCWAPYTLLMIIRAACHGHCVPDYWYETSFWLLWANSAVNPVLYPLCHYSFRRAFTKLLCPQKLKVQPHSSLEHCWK
Procedure, shortened: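 Isolated guinea pig ileum contracted by electrical field stimulation. Contractions inhibited with the H3 agonist RAMH; test compound examined for competitive antagonism of this RAMH effect.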

[27] = system: Plasma; experiment: Metabolic stability in dog plasma; assay type: ADME, cell-free, Canis lupus familiaris; procedure, shortened: as §7
[28] = system: Cynomolgus monkey; experiment: Cardiotoxicity in cynomolgus monkey assessed as blood arterial pressure and heart rate at 10 mg/kg, iv; assay type: toxicity, organism-based, Macaca fascicularis; set-up: dose 10 mg/kg, route intravenous; conditions: in vivo
Procedure, shortened: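 Anaesthetized cynomolgus monkeys dosed 10 mg/kg i.v. Arterial blood pressure, heart rate and ECG (PR, QRS, QTc intervals) monitored. Plasma drug sampled at 5, 15 and 30 min post-dose.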

[29] = Elimination half life in OF1 mouse plasma at 2 mg/kg, iv; assay type: ADME, organism-based; set-up: dose 2 mg/kg, route intravenous; conditions: read-out: beta t1/2 (converted); procedure, shortened: as §4
[30] = AUC in Sprague-Dawley rat brain at 10 mg/kg, po; assay type: ADME, organism-based; set-up: dose 10 mg/kg, route oral; procedure, shortened: as §6
[31] = AUC (0 to infinity) in OF1 mouse brain at 2 mg/kg, iv; assay type: ADME, organism-based; set-up: time infinity, dose 2 mg/kg, route intravenous; procedure, shortened: as §4
[32] = Volume of distribution in Sprague-Dawley rat plasma at 2 mg/kg, iv; assay type: ADME, organism-based; set-up: dose 2 mg/kg, route intravenous
Procedure, shortened: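 Male Sprague–Dawley rats received 2 mg/kg i.v. (0.5 mg/mL in saline) or 10 mg/kg p.o. (1.0 mg/mL in 0.5% MC/0.2% Tween80). Plasma and brain AUC0-inf were measured, and the B/P ratio was calculated from i.v. AUC0-inf.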

[33] = Inhibition of p-glycoprotein (unknown origin); conditions: human
[34] = Elimination half life in Sprague-Dawley rat brain at 10 mg/kg, po; assay type: ADME, organism-based; set-up: dose 10 mg/kg, route oral; conditions: read-out: beta t1/2 (converted); procedure, shortened: as §6
[35] = system: Mus musculus; experiment: Toxicity in mouse assessed as tremors at 100 mg/kg, po; assay type: organism-based; set-up: dose 100 mg/kg, route oral; conditions: in vivo
[36] = Metabolic stability in guinea pig microsomes; assay type: ADME, Cavia porcellus, Microsome; procedure, shortened: as §1
[37] = target: Cytochrome P450 2C9 (Homo sapiens, UniProt P11712); experiment: Inhibition of CYP2C9 (unknown origin); assay type: ADME
Chain of Cytochrome P450 2C9 (P11712 whole entry): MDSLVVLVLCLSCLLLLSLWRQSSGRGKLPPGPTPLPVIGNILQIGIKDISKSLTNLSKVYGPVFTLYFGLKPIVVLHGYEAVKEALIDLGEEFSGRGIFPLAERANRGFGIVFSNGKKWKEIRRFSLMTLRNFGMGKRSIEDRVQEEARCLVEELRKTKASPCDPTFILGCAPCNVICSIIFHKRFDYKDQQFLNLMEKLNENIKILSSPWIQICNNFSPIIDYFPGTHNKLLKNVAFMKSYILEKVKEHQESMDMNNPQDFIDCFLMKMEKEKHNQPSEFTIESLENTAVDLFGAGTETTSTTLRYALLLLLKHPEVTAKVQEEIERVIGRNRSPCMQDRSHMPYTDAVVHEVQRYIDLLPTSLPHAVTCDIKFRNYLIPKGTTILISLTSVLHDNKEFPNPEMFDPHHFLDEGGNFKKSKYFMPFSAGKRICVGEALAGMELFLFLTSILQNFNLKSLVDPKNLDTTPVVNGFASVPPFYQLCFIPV

[38] = Induction of CYP450 in human hepatocytes at 1 to 60 uM; assay type: ADME, cell-based, Hepatocyte
Procedure, shortened: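 Human hepatocytes (n = 4) exposed at 1–60 concentration and examined for induction of CYP isoforms.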

- Stability [1]: Stable
- concentration at 0.25 h [2]: 14 µM
- solubility [3]: > 2500 µg/mL
- degraded at 48 h [4]: < 2%
- logD [5]: 0.15
- degraded at 48 h [7]: < 2%
- solubility [8]: 1100 µg/mL (≈ 2960 µM)
- Stability [9]: Stable
- inhibition [10]: 53%
- clearance [11]: 16.7 mL/min/kg
- Activity [13]: Not Active
- AUC(0-inf) [15]: 2100 ng·h/mL
- inhibition (INH) [17]: Active
- AUC(0-inf) [18]: 8400 ng·h/mL
- Stability [19]: Stable
- half-life [20]: 3 h
- bioavailability [21]: 58%
- AUC [22]: 1200 ng·h/mL
- metabolised [23]: < 5%
- Kp [25]: 0.35
- inhibition [26]: Active
- Stability [27]: Stable
- half-life [29]: 3.6 h
- AUC [30]: 4200 ng·h/mL
- AUC(0-inf) [31]: 380 ng·h/mL
- Vd [32]: 3.1 L/kg
- inhibition (INH) [33]: Not Active
- half-life [34]: 3.8 h
- Stability [36]: Stable
- inhibition (INH) [37]: Active
- Activity [38]: Not Active
Compound: Cc1cc(N2CC[C@H](N3CCC[C@@H]3C)C2)ccc1NC(=O)C1CCOCC1
- Activity [6]: Active
- Activity [12]: Non-toxic
- Activity [14]: Active
- Activity [16]: Non-toxic
- IC50 [24]: 18.9 µM
- Activity [28]: Non-toxic
- Activity [35]: Non-toxic
